Measured values taken from ChEMBL document CHEMBL1143889, “N-Phenyl and N-phenylalkyl-maleimides acting against Candida spp.: time-to-kill, stability, interaction with maleamic acids” (2008).
Converted amounts (≈) assume the structure as drawn. The source made the active and inactive calls. No cut-off for these calls is given here.

Tests used:
Torulaspora delbrueckii = assay: Antifungal activity against Candida coliculosa C 122-2000 after 48 hrs by CLSI M27-A2 method; format: functional
How it was run: (§1)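 Broth microdilution per CLSI M27-A2 in RPMI-1640, with twofold dilutions giving final 250–0.98 µg/mL. The inoculum was modified to 1–5 × 10⁴ CFU/mL instead of 1–5 × 10³, with ketoconazole and amphotericin B as positive controls. MIC was the lowest concentration giving total growth inhibition, read visually. Strains were grown on Sabouraud-chloramphenicol agar for 24 h at 37 °C.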

Candida albicans [1] = assay: Antifungal activity against Candida albicans C 130-2000 after 48 hrs by CLSI M27-A2 method; format: functional; how it was run: as §1
Kluyveromyces marxianus = assay: Antifungal activity against Candida kefyr C 123-2000 after 48 hrs by CLSI M27-A2 method; format: functional; how it was run: as §1
Nakaseomyces glabratus = assay: Antifungal activity against Candida glabrata C 115-2000 after 48 hrs by CLSI M27-A2 method; format: functional; how it was run: as §1
Candida albicans [2] = assay: Antifungal activity against Candida albicans ATCC 10231 after 48 hrs by CLSI M27-A2 method; format: functional; conditions: ATCC 10231, 48 h; how it was run: as §1
Candida albicans [3] = assay: Antifungal activity against Candida albicans C 126-2000 after 48 hrs by CLSI M27-A2 method; format: functional; how it was run: as §1
Candida albicans [4] = assay: Antifungal activity against Candida albicans C 127-2000 after 48 hrs by CLSI M27-A2 method; format: functional; how it was run: as §1
Candida albicans [5] = assay: Antifungal activity against Candida albicans C 125-2000 after 48 hrs by CLSI M27-A2 method; format: functional; how it was run: as §1
Candida albicans [6] = assay: Antifungal activity against Candida albicans C 129-2000 after 48 hrs by CLSI M27-A2 method; format: functional; how it was run: as §1
Candida tropicalis = assay: Antifungal activity against Candida tropicalis C 137-1997 after 48 hrs by CLSI M27-A2 method; format: functional; how it was run: as §1
Pichia kudriavzevii = assay: Antifungal activity against Candida krusei C 117-2000 after 48 hrs by CLSI M27-A2 method; format: functional; how it was run: as §1
Clavispora lusitaniae = assay: Antifungal activity against Candida lusitaniae C 131-2000 after 48 hrs by CLSI M27-A2 method; format: functional; how it was run: as §1
Candida parapsilosis = assay: Antifungal activity against Candida parapsilosis C 124-2000 after 48 hrs by CLSI M27-A2 method; format: functional; conditions: Lodderomyces parapsilosis; how it was run: as §1
Candida albicans [7] = assay: Antifungal activity against Candida albicans C 128-2000 after 48 hrs by CLSI M27-A2 method; format: functional; how it was run: as §1
Candida albicans [8] = assay: Antifungal activity against Candida albicans ATCC 10231 pre-incubated for 5 days analysed after 24 hrs by CLSI M27-A2 method; format: functional
How it was run: (§2)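 Twofold maleimide dilutions (1000–0.98 µg/mL) in complete M27-A2 medium without inoculum were held at 37 °C, with one plate row filled on each of 7 consecutive days to give 0–7 days of pre-incubation. All wells were then inoculated with C. albicans ATCC 10231 at 1–5 × 10⁴ CFU/mL and incubated for 24 h at 37 °C. MIC was read per row, in duplicate.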

Candida albicans [9] = assay: Antifungal activity against Candida albicans ATCC 10231 within 90 mins by time-to-kill study; format: functional, organism-based
How it was run: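 C. albicans ATCC 10231 (2–2.5 × 10⁴ CFU/mL) in 5 mL RPMI-1640 was exposed to 1× MFC of compound at 37 °C with agitation. 10 µL samples taken at 0, 30, 60, 90 and 120 min, and at 4, 8, 12 and 24 h, were plated on drug-free SDA and colonies counted after 24–48 h at 37 °C. Run in duplicate.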

Candida albicans [10] = assay: Antifungal activity against Candida albicans ATCC 10231 pre-incubated for 2 days analysed after 24 hrs by CLSI M27-A2 method; format: functional; how it was run: as §2
Candida albicans [11] = assay: Antifungal activity against Candida albicans ATCC 10231 preincubated for 7 days analysed after 24 hrs by CLSI M27-A2 method; format: functional; how it was run: as §2
Candida albicans [12] = assay: Antifungal activity against Candida albicans ATCC 10231 pre-incubated for 6 days analysed after 24 hrs by CLSI M27-A2 method; format: functional; how it was run: as §2
Candida albicans [13] = assay: Antifungal activity against Candida albicans ATCC 10231 pre-incubated for 1 day analysed after 24 hrs by CLSI M27-A2 method; format: functional; how it was run: as §2
Candida albicans [14] = assay: Antifungal activity against Candida albicans ATCC 10231 after 24 hrs by CLSI M27-A2 method; format: functional; conditions: ATCC 10231, 24 h; how it was run: as §1
Candida albicans [15] = assay: Antifungal activity against Candida albicans ATCC 10231 pre-incubated for 3 days analysed after 24 hrs by CLSI M27-A2 method; format: functional; how it was run: as §2
Candida albicans [16] = assay: Antifungal activity against Candida albicans ATCC 10231 pre-incubated for 4 days analysed after 24 hrs by CLSI M27-A2 method; format: functional; how it was run: as §2

Molecule C[C@@H]1[C@H](O)[C@@H](C)/C=C/C=C/C=C/C=C/C=C/C=C/C=C/[C@H](O[C@@H]2O[C@H](C)[C@@H](O)[C@H](N)[C@@H]2O)C[C@@H]2O[C@](O)(C[C@@H](O)C[C@@H](O)[C@H](O)CC[C@@H](O)C[C@@H](O)CC(=O)O[C@H]1C)C[C@H](O)[C@H]2C(=O)O [AMPHOTERICIN B] has an MIC (Torulaspora delbrueckii) of 0.39 µg/mL (≈ 0.422 µM), an MIC (Candida albicans [1]) of 0.39 µg/mL (≈ 0.422 µM) and an MIC (Kluyveromyces marxianus) of 0.78 µg/mL (≈ 0.844 µM). It also gave an MIC (Nakaseomyces glabratus) of 0.39 µg/mL (≈ 0.422 µM), an MIC (Candida albicans [2]) of 1 µg/mL (≈ 1.08 µM) and an MIC (Candida albicans [3]) of 1.56 µg/mL (≈ 1.69 µM). It also gave an MIC (Candida albicans [4]) of 0.78 µg/mL (≈ 0.844 µM), an MIC (Candida albicans [5]) of 0.78 µg/mL (≈ 0.844 µM) and an MIC (Candida albicans [6]) of 0.78 µg/mL (≈ 0.844 µM). It also gave an MIC (Candida tropicalis) of 0.12 µg/mL (≈ 0.13 µM), an MIC (Pichia kudriavzevii) of 0.39 µg/mL (≈ 0.422 µM) and an MIC (Clavispora lusitaniae) of 0.39 µg/mL (≈ 0.422 µM). It also gave an MIC (Candida parapsilosis) of 0.78 µg/mL (≈ 0.844 µM) and an MIC (Candida albicans [7]) of 1.56 µg/mL (≈ 1.69 µM).

With O=C(O)/C=C\C(=O)NCCc1ccccc1 the MIC (Torulaspora delbrueckii) was greater than 250 µg/mL, the MIC (Candida albicans [1]) was greater than 250 µg/mL and the MIC (Kluyveromyces marxianus) was greater than 250 µg/mL. For the same molecule, the MIC (Nakaseomyces glabratus) was greater than 250 µg/mL, the MIC (Candida albicans [2]) was greater than 250 µg/mL and the MIC (Candida albicans [3]) was greater than 250 µg/mL. It also gave an MIC (Candida albicans [4]) greater than 250 µg/mL, an MIC (Candida albicans [5]) greater than 250 µg/mL and an MIC (Candida albicans [6]) greater than 250 µg/mL. The MIC (Candida tropicalis) was greater than 250 µg/mL, the MIC (Pichia kudriavzevii) was greater than 250 µg/mL and the MIC (Clavispora lusitaniae) was greater than 250 µg/mL. It also gave an MIC (Candida parapsilosis) greater than 250 µg/mL and an MIC (Candida albicans [7]) greater than 250 µg/mL.

In the case of CC(=O)N1CCN(c2ccc(OCC3COC(Cn4ccnc4)(c4ccc(Cl)cc4Cl)O3)cc2)CC1 (configuration not stated) [KETOCONAZOLE], the MIC (Torulaspora delbrueckii) is reported as 0.78 µg/mL (≈ 1.47 µM), the MIC (Candida albicans [1]) is reported as 6.25 µg/mL (≈ 11.8 µM) and the MIC (Kluyveromyces marxianus) is reported as 0.78 µg/mL (≈ 1.47 µM). The MIC (Nakaseomyces glabratus) was 1.56 µg/mL (≈ 2.94 µM), the MIC (Candida albicans [2]) was 0.5 µg/mL (≈ 0.941 µM) and the MIC (Candida albicans [3]) was 1.56 µg/mL (≈ 2.94 µM). The MIC (Candida albicans [4]) was 6.25 µg/mL (≈ 11.8 µM), the MIC (Candida albicans [5]) was 6.25 µg/mL (≈ 11.8 µM) and the MIC (Candida albicans [6]) was 12.5 µg/mL (≈ 23.5 µM). It also gave an MIC (Candida tropicalis) of 0.12 µg/mL (≈ 0.226 µM), an MIC (Pichia kudriavzevii) of 50 µg/mL (≈ 94.1 µM) and an MIC (Clavispora lusitaniae) of 25 µg/mL (≈ 47 µM). It also gave an MIC (Candida parapsilosis) of 0.78 µg/mL (≈ 1.47 µM) and an MIC (Candida albicans [7]) of 6.25 µg/mL (≈ 11.8 µM).

O=C1C=CC(=O)N1c1ccccc1 was tested, and the MIC (Candida albicans [8]) was 62.5 µg/mL (≈ 361 µM), the Activity (Candida albicans [9]) was “Active” and the MIC (Candida albicans [10]) was 3.9 µg/mL (≈ 22.5 µM). It also gave an MIC (Candida albicans [11]) of 500 µg/mL (≈ 2890 µM), an MIC (Candida albicans [12]) of 125 µg/mL (≈ 722 µM) and an MFC (Torulaspora delbrueckii) of 3.9 µg/mL (≈ 22.5 µM). The MIC (Torulaspora delbrueckii) was 1.95 µg/mL (≈ 11.3 µM), the MIC (Candida albicans [13]) was 3.9 µg/mL (≈ 22.5 µM) and the MFC (Candida albicans [1]) was 1.95 µg/mL (≈ 11.3 µM). It also gave an MIC (Candida albicans [1]) of 0.48 µg/mL (≈ 2.77 µM), an MFC (Kluyveromyces marxianus) of 3.9 µg/mL (≈ 22.5 µM) and an MIC (Kluyveromyces marxianus) of 1.95 µg/mL (≈ 11.3 µM). The MFC (Nakaseomyces glabratus) was 3.9 µg/mL (≈ 22.5 µM), the MIC (Nakaseomyces glabratus) was 1.95 µg/mL (≈ 11.3 µM) and the MFC (Candida albicans [2]) was 7.8 µg/mL (≈ 45 µM). The MIC (Candida albicans [2]) was 3.9 µg/mL (≈ 22.5 µM), the MFC (Candida albicans [3]) was 3.9 µg/mL (≈ 22.5 µM) and the MIC (Candida albicans [3]) was 0.97 µg/mL (≈ 5.6 µM). The MFC (Candida albicans [4]) was 1.95 µg/mL (≈ 11.3 µM), the MIC (Candida albicans [4]) was 0.97 µg/mL (≈ 5.6 µM) and the MFC (Candida albicans [5]) was 1.95 µg/mL (≈ 11.3 µM). It also gave an MIC (Candida albicans [5]) of 0.48 µg/mL (≈ 2.77 µM), an MFC (Candida albicans [6]) of 1.95 µg/mL (≈ 11.3 µM) and an MIC (Candida albicans [6]) of 0.48 µg/mL (≈ 2.77 µM). The MIC (Candida albicans [14]) was 3.9 µg/mL (≈ 22.5 µM), the MFC (Candida tropicalis) was 15.8 µg/mL (≈ 91 µM) and the MIC (Candida tropicalis) was 7.81 µg/mL (≈ 45.1 µM). The MFC (Pichia kudriavzevii) was 1.95 µg/mL (≈ 11.3 µM), the MIC (Pichia kudriavzevii) was 1.95 µg/mL (≈ 11.3 µM) and the MFC (Clavispora lusitaniae) was 7.8 µg/mL (≈ 45 µM). The MIC (Clavispora lusitaniae) was 3.9 µg/mL (≈ 22.5 µM), the MIC (Candida albicans [15]) was 7.8 µg/mL (≈ 45 µM) and the MIC (Candida albicans [16]) was 15.8 µg/mL (≈ 91 µM). For the same molecule, the MFC (Candida parapsilosis) was 3.9 µg/mL (≈ 22.5 µM), the MIC (Candida parapsilosis) was 1.95 µg/mL (≈ 11.3 µM) and the MFC (Candida albicans [7]) was 3.9 µg/mL (≈ 22.5 µM). It also gave an MIC (Candida albicans [7]) of 0.97 µg/mL (≈ 5.6 µM).

With O=C(O)/C=C\C(=O)NCCCCc1ccccc1 the MIC (Torulaspora delbrueckii) was greater than 250 µg/mL, the MIC (Candida albicans [1]) was greater than 250 µg/mL and the MIC (Kluyveromyces marxianus) was greater than 250 µg/mL. For the same molecule, the MIC (Nakaseomyces glabratus) was greater than 250 µg/mL, the MIC (Candida albicans [2]) was greater than 250 µg/mL and the MIC (Candida albicans [3]) was greater than 250 µg/mL. It also gave an MIC (Candida albicans [4]) greater than 250 µg/mL, an MIC (Candida albicans [5]) greater than 250 µg/mL and an MIC (Candida albicans [6]) greater than 250 µg/mL. For the same molecule, the MIC (Candida tropicalis) was greater than 250 µg/mL, the MIC (Pichia kudriavzevii) was greater than 250 µg/mL and the MIC (Clavispora lusitaniae) was greater than 250 µg/mL. For the same molecule, the MIC (Candida parapsilosis) was greater than 250 µg/mL and the MIC (Candida albicans [7]) was greater than 250 µg/mL.

With O=C(O)/C=C\C(=O)NCCCc1ccccc1 the MIC (Torulaspora delbrueckii) was greater than 250 µg/mL, the MIC (Candida albicans [1]) was greater than 250 µg/mL and the MIC (Kluyveromyces marxianus) was greater than 250 µg/mL. It also gave an MIC (Nakaseomyces glabratus) greater than 250 µg/mL, an MIC (Candida albicans [2]) greater than 250 µg/mL and an MIC (Candida albicans [3]) greater than 250 µg/mL. The MIC (Candida albicans [4]) was greater than 250 µg/mL, the MIC (Candida albicans [5]) was greater than 250 µg/mL and the MIC (Candida albicans [6]) was greater than 250 µg/mL. The MIC (Candida tropicalis) was greater than 250 µg/mL, the MIC (Pichia kudriavzevii) was greater than 250 µg/mL and the MIC (Clavispora lusitaniae) was greater than 250 µg/mL. The MIC (Candida parapsilosis) was greater than 250 µg/mL and the MIC (Candida albicans [7]) was greater than 250 µg/mL.
